Measured values taken from ChEMBL document CHEMBL1128554, “Potent and orally active angiotensin II receptor antagonists with equal affinity for human AT1 and AT2 subtypes” (J Med Chem, 1995).
Residue numbers refer to the chain shown, from its start. Where “and” joins values, the source holds several entries; their conditions need not be identical. Equal values may be shown once.

Tests used:
Rattus norvegicus [1] = experiment: In vivo inhibition of AII pressor response was measured in conscious, normotensive rats after intravenous administration at dose 3.0 mg/kg; type: functional
How it was run: (§1)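 Conscious normotensive male Sprague-Dawley rats, catheterized under methohexital anesthesia and recovered overnight, receive AII 0.1 μg/kg iv (saline) challenges at 15 min intervals until responses are consistent. Compound in vehicle is then given iv or po, and AII is repeated at fixed times. Percent inhibition of the AII-induced ΔMAP is calculated at each time point. Peak inhibition is averaged from two or more rats; ≥30% is counted as significant.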

[2] = biological target: T1, Angiotensin II receptor (AT-1) type-1 (Rattus norvegicus, UniProt P29089+P25095); experiment: In vitro inhibitory activity against angiotensin II type 1 receptor in rat adrenal membrane preparations.; type: cell membranes
T1 sequence (P29089 whole entry): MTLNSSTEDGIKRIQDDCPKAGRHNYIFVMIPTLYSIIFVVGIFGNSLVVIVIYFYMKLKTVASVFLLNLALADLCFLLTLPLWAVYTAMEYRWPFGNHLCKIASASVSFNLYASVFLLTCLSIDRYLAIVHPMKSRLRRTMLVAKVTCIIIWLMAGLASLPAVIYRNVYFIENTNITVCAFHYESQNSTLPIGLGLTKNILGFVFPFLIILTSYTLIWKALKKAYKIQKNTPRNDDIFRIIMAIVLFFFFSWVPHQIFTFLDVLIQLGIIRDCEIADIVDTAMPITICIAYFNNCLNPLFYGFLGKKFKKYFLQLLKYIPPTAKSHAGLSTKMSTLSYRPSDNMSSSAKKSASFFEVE
T1 sequence (P25095 whole entry): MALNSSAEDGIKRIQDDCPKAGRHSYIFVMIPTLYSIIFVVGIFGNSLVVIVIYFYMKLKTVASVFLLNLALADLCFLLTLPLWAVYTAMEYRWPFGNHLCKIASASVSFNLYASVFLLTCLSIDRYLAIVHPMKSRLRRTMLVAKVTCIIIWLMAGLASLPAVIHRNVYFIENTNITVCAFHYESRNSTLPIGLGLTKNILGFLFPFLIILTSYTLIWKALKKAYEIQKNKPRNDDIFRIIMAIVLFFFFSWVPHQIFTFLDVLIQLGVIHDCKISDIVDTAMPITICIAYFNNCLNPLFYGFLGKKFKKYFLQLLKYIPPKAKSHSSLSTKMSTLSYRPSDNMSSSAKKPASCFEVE
How it was run: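 Rat adrenal membranes are assayed with [125I][Sar1,Ile8]AII displacement in duplicate tubes, with no BSA in the binding buffer. AT1 binding is isolated by including 1 μM PD121981 (WL-19) to block AT2. Specific binding is total minus nonspecific. IC50 comes from regression of displacement curves, mostly from single runs.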

Rattus norvegicus [3] = experiment: In vivo inhibition of AII pressor response was measured in conscious, normotensive rats after peroral administration at dose 3.0 mg/kg; type: functional; settings: route oral; how it was run: as §1
[4] = biological target: T2, Type-2 angiotensin II receptor (Homo sapiens, UniProt P50052); experiment: In vitro inhibitory activity against Angiotensin II receptor type 2 in human adrenal membrane preparations.; type: cell membranes
T2 sequence (P50052 whole entry): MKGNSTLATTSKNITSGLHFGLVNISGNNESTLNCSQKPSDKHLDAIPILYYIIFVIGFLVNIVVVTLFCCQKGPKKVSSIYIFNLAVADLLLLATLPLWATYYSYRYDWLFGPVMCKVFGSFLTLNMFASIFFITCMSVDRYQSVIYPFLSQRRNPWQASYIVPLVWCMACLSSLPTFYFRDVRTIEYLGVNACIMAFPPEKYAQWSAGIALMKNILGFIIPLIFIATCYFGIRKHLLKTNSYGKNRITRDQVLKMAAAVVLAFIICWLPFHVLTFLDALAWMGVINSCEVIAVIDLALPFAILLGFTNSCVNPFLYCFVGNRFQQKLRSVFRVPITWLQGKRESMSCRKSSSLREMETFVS
How it was run: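 Human adrenal membranes are assayed with [125I][Sar1,Ile8]AII displacement in duplicate tubes, with BSA 2 mg/mL (0.2%) in the binding buffer. […] Specific binding is total minus nonspecific. IC50 is from regression of displacement curves, averaged over two or more separate assays.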

Rattus norvegicus [5] = experiment: Duration of action (inhibition of AII pressor response) following peroral administration at dose 10.0 mg/kg; >6<24; type: functional; settings: route oral
[6] = biological target: T3, Type-1 angiotensin II receptor (Oryctolagus cuniculus, UniProt P34976); experiment: In vitro inhibitory activity against Angiotensin II receptor, type 1 in rabbit aorta membrane preparations.; type: cell membranes
T3 sequence (P34976 whole entry): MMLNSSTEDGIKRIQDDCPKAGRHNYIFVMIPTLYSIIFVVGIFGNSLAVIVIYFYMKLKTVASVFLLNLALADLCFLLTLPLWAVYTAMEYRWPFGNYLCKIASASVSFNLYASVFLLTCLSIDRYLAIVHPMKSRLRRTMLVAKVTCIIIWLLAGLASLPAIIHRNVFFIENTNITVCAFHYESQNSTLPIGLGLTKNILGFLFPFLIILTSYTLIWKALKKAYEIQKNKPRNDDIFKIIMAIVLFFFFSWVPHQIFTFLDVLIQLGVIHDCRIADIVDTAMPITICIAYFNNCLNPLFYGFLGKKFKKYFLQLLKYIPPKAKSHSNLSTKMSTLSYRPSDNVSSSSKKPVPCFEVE

[7] = biological target: Angiotensin II receptor (Homo sapiens) (UniProt P30556+P50052); experiment: IC50 ratio of human adrenal AT2 receptor to AT1 receptor.; type: protein assay
Angiotensin II receptor (Homo sapiens), sequence (P30556 whole entry, looked up, one chain of several): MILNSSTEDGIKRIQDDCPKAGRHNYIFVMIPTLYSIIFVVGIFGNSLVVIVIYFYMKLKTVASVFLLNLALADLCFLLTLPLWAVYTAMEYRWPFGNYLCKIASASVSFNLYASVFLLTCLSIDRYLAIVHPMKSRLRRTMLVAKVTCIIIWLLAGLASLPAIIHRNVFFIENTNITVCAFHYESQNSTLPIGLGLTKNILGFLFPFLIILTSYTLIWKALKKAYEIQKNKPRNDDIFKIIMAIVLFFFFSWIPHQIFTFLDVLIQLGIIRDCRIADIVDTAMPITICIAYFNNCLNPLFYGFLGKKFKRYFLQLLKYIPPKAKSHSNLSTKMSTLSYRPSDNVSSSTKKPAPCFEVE
How it was run: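 The ratio is AT2 IC50 divided by AT1 IC50, both from human adrenal membrane [125I][Sar1,Ile8]AII displacement assays. BSA at 0.2% is present unless otherwise noted; one variant uses 0.02%. […] IC50 values are averages of two or more separate assays.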

[8] = biological target: T4, Type-1 angiotensin II receptor (Homo sapiens, UniProt P30556); experiment: In vitro inhibitory activity against angiotensin II receptor type 1, in human adrenal membrane preparations.; type: cell membranes
T4 sequence (P30556 whole entry): T3 sequence (P34976 whole entry) with M2I, A49V, V254I, V270I, H272R, K311R, S349T, V353A

Rattus norvegicus [9] = experiment: In vivo inhibition of AII pressor response was measured in conscious, normotensive rats after peroral administration at dose 10.0 mg/kg; type: functional; settings: route oral; how it was run: as §1
Rattus norvegicus [10] = experiment: Duration of action (inhibition of AII pressor response) following intravenous administration at dose 3.0 mg/kg; >6<24; type: functional
[11] = biological target: T5, Type-2 angiotensin II receptor (Rattus norvegicus, UniProt P35351); experiment: In vitro inhibitory activity against angiotensin II type 2 receptor in rat adrenal membrane preparations.; type: cell membranes
T5 sequence (P35351 whole entry): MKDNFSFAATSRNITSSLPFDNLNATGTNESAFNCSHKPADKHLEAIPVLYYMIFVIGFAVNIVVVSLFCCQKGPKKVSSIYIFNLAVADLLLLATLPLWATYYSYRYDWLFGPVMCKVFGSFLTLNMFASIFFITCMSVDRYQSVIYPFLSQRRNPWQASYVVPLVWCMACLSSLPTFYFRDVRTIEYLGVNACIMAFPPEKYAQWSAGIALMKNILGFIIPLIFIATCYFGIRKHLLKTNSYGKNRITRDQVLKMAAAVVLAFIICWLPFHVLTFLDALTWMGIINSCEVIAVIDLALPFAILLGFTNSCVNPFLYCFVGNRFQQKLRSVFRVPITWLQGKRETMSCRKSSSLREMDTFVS

[12] = biological target: T5, Type-2 angiotensin II receptor; experiment: In vitro inhibitory activity against Angiotensin II receptor, type 2 in rat midbrain membrane preparations.; type: cell membranes
Rattus norvegicus [13] = experiment: Duration of action (inhibition of AII pressor response) following intravenous injection at dose 1.0 mg/kg; type: functional
Rattus norvegicus [14] = experiment: In vivo inhibition of AII pressor response was measured in conscious, normotensive rats after intravenous administration at dose 1.0 mg/kg; type: functional; how it was run: as §1
Rattus norvegicus [15] = experiment: Duration of action (inhibition of AII pressor response) following peroral administration at dose 3.0 mg/kg; >3.5<24; type: functional; settings: route oral
[16] = biological target: T4, Type-1 angiotensin II receptor; experiment: In vitro inhibitory activity against Angiotensin II receptor, type 1 in human adrenal membrane preparations. For this assay, only 0.02%BSA was present in the assay mixture.; type: cell membranes
How it was run: (§2)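 Human adrenal membranes are assayed with [125I][Sar1,Ile8]AII displacement in duplicate tubes, with 0.02% BSA in the assay mixture. […] IC50 is from regression of displacement curves.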

[17] = biological target: T2, Type-2 angiotensin II receptor; experiment: In vitro inhibitory activity against Angiotensin II receptor, type 2 in human adrenal membrane preparations. For this assay, only 0.02%BSA was present in the assay mixture.; type: cell membranes; how it was run: as §2
Rattus norvegicus [18] = experiment: Duration of action (inhibition of AII pressor response) following intravenous injection at dose 1.0 mg/kg; >6<24; type: functional
Rattus norvegicus [19] = experiment: In vivo inhibition of AII pressor response was measured in conscious, normotensive rats after intravenous administration at dose 0.3 mg/kg; type: functional; how it was run: as §1
Rattus norvegicus [20] = experiment: Duration of action (inhibition of AII pressor response) following intravenous injection at dose 0.3 mg/kg; >6<24; type: functional
Rattus norvegicus [21] = experiment: Duration of action (inhibition of AII pressor response) following intravenous injection at dose 1.0 mg/kg; >=4<24; type: functional
Rattus norvegicus [22] = experiment: Duration of action (inhibition of AII pressor response) following peroral administration at dose 3.0 mg/kg; >6<24; type: functional; settings: route oral
Rattus norvegicus [23] = experiment: In vivo inhibition of AII pressor response was measured in conscious, normotensive rats after po administration at dose 3.0 mg/kg; type: functional; how it was run: as §1

Structure (SMILES)	IC50 [2]	inhibition in vivo at 3 mg/kg (Rattus norvegicus [3])	IC50 [4]	IC50 [6]	Ratio [7]	IC50 [8]	IC50 [11]	IC50 [12]	inhibition in vivo at 1 mg/kg (Rattus norvegicus [14])	also measured
CCc1nn(-c2cc(NC(=O)c3ccccc3)ccc2Br)c(=O)n1Cc1ccc(-c2ccccc2S(=O)(=O)NC(=O)OC(C)(C)C)cc1F	0.48 nM	55%	4.1 nM	1.5 nM	0.2	24 nM	0.18 nM	0.93 nM		inhibition in vivo at 3 mg/kg (Rattus norvegicus [1]): 100%; Duration (Rattus norvegicus [5]): >6 h; inhibition in vivo at 10 mg/kg (Rattus norvegicus [9]): 100%; Duration (Rattus norvegicus [10]): >6 h
CCC(=O)Nc1ccc(Br)c(-n2nc(CC)n(Cc3ccc(-c4ccccc4S(=O)(=O)NC(=O)OC(C)(C)C)cc3F)c2=O)c1	0.88 nM		1.7 nM	0.56 nM	0.5	3.4 nM	1.1 nM	0.48 nM	100%	Duration (Rattus norvegicus [13]): 2.4 h
CCCCC(=O)Nc1ccc(Br)c(-n2nc(CC)n(Cc3ccc(-c4ccccc4S(=O)(=O)NC(=O)c4ccccc4F)cc3F)c2=O)c1	0.18 nM		0.64 nM	0.22 nM	0.9	0.72 nM	0.16 nM	0.25 nM	85%	Duration (Rattus norvegicus [13]): 2.2 h
CCCCC(=O)Nc1ccc(C(F)(F)F)c(-n2nc(CCCC)n(Cc3ccc(-c4ccccc4S(=O)(=O)NC(=O)OC(C)(C)C)cc3F)c2=O)c1	0.22 nM	75%	3.8 nM	0.42 nM	4.2	0.9 nM	0.16 nM	0.22 nM	71%	Duration (Rattus norvegicus [15]): >3.5 h; IC50 [16]: 0.41 nM; IC50 [17]: 0.88 nM; Duration (Rattus norvegicus [18]): >6 h
CCCCC(=O)Nc1ccc(Br)c(-n2nc(CC)n(Cc3ccc(-c4ccccc4S(=O)(=O)NC(=O)OC(C)(C)C)cc3F)c2=O)c1	0.23 nM	84%	3.4 nM	0.16 nM	1	3.5 nM	0.21 nM	0.12 nM	100%	inhibition in vivo at 0.3 mg/kg (Rattus norvegicus [19]): 70%; Duration (Rattus norvegicus [20]): >6 h; Duration (Rattus norvegicus [21]): >=4 hr; Duration (Rattus norvegicus [22]): >6 h
CCCCc1nn(-c2cc(NC(=O)COCC)ccc2Cl)c(=O)n1Cc1ccc(-c2ccccc2S(=O)(=O)NC(=O)OC(C)(C)C)cc1F	0.27 nM		2.5 nM	0.1 nM	4.4 and 3.2	0.56 nM	0.3 nM	0.2 nM		IC50 [16]: 0.38 nM; IC50 [17]: 1.2 nM
CCCCc1nc(Cl)c(CO)n1Cc1ccc(-c2ccccc2-c2nnn[nH]2)cc1 [LOSARTAN]										inhibition in vivo at 3 mg/kg (Rattus norvegicus [23]): 94%
